Experimental data published in ChEMBL document CHEMBL5329146, “Thiourea derivatives containing 4-arylthiazoles and d-glucose moiety: design, synthesis, antimicrobial activity evaluation, and molecular docking/dynamics simulations” (RSC Med Chem, 2023).
Values after ≈ are worked out from the molar mass of the structure shown.

Tests used:
Klebsiella pneumoniae = experiment: Antibacterial activity against Klebsiella pneumoniae assessed as inhibition of visible bacterial growth incubated for 18 to 20 hrs by microbroth dilution method; format: functional; conditions: time 18-20 hrs
How it was run: (§1)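 Inoculum was a 4–6 h broth culture adjusted to 0.5 McFarland turbidity and diluted to a final 5 × 10^5 CFU mL−1. Plates were incubated at 35 °C for 18–20 h. MIC was the lowest concentration giving complete inhibition of visible growth. Run three times.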

Streptococcus pneumoniae = experiment: Antibacterial activity against Streptococcus pneumoniae assessed as inhibition of visible bacterial growth incubated for 18 to 20 hrs by microbroth dilution method; format: functional; conditions: time 18-20 hrs
Aspergillus flavus = experiment: Antifungal activity against Aspergillus flavus assessed as inhibition of fungal growth incubated for 72 hrs by agar dilution method; format: functional
How it was run: (§2)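 Agar dilution on Sabouraud dextrose agar, with compound solutions at 400 down to 0.78 μg mL−1 (twofold series). Fungal suspensions containing […] were applied to agar plates serially diluted with test compound. Plates were incubated at 35 °C, and MIC was read after 72 h. Experiments were performed three times.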

Saccharomyces cerevisiae = experiment: Antifungal activity against Saccharomyces cerevisiae assessed as inhibition of fungal growth incubated for 72 hrs by agar dilution method; format: functional; how it was run: as §2
[1] = tested on: Staphylococcus epidermidis; experiment: Antibacterial activity against Staphylococcus epidermidis assessed as inhibition of visible bacterial growth incubated for 18 to 20 hrs by microbroth dilution method; format: functional; conditions: time 18-20 hrs; how it was run: as §1
Escherichia coli = experiment: Antibacterial activity against Escherichia coli assessed as inhibition of visible bacterial growth incubated for 18 to 20 hrs by microbroth dilution method; format: functional; conditions: time 18-20 hrs; how it was run: as §1
Bacillus subtilis = experiment: Antibacterial activity against Bacillus subtilis assessed as inhibition of visible bacterial growth incubated for 18 to 20 hrs by microbroth dilution method; format: functional; conditions: time 18-20 hrs; how it was run: as §1
Candida albicans = experiment: Antifungal activity against Candida albicans assessed as inhibition of fungal growth incubated for 72 hrs by agar dilution method; format: functional; how it was run: as §2
Clostridioides difficile = experiment: Antibacterial activity against Clostridium difficile assessed as inhibition of visible bacterial growth incubated for 18 to 20 hrs by microbroth dilution method; format: functional; conditions: time 18-20 hrs
Fusarium oxysporum = experiment: Antifungal activity against Fusarium oxysporum assessed as inhibition of fungal growth incubated for 72 hrs by agar dilution method; format: functional; how it was run: as §2
Aspergillus niger = experiment: Antifungal activity against Aspergillus niger assessed as inhibition of fungal growth incubated for 72 hrs by agar dilution method; format: functional; how it was run: as §2
Staphylococcus aureus = experiment: Antibacterial activity against Staphylococcus aureus assessed as inhibition of visible bacterial growth incubated for 18 to 20 hrs by microbroth dilution method; format: functional; conditions: time 18-20 hrs; how it was run: as §1
Pseudomonas aeruginosa = experiment: Antibacterial activity against Pseudomonas aeruginosa assessed as inhibition of visible bacterial growth incubated for 18 to 20 hrs by microbroth dilution method; format: functional; conditions: time 18-20 hrs; how it was run: as §1
Salmonella typhimurium = experiment: Antibacterial activity against Salmonella typhimurium assessed as inhibition of visible bacterial growth incubated for 18 to 20 hrs by microbroth dilution method; format: functional, Salmonella enterica subsp. enterica serovar Typhimurium; conditions: Salmonella enterica; time 18-20 hrs; how it was run: as §1
Topoisomerase IV = Topoisomerase IV (Staphylococcus aureus, UniProt P0C1S7+P0C1U9); experiment: Inhibition of Staphylococcus aureus DNA topoisomerase 4 using supercoiled plasmid DNA as substrate; format: protein-complex assay
Sequence of Topoisomerase IV (P0C1U9 whole entry): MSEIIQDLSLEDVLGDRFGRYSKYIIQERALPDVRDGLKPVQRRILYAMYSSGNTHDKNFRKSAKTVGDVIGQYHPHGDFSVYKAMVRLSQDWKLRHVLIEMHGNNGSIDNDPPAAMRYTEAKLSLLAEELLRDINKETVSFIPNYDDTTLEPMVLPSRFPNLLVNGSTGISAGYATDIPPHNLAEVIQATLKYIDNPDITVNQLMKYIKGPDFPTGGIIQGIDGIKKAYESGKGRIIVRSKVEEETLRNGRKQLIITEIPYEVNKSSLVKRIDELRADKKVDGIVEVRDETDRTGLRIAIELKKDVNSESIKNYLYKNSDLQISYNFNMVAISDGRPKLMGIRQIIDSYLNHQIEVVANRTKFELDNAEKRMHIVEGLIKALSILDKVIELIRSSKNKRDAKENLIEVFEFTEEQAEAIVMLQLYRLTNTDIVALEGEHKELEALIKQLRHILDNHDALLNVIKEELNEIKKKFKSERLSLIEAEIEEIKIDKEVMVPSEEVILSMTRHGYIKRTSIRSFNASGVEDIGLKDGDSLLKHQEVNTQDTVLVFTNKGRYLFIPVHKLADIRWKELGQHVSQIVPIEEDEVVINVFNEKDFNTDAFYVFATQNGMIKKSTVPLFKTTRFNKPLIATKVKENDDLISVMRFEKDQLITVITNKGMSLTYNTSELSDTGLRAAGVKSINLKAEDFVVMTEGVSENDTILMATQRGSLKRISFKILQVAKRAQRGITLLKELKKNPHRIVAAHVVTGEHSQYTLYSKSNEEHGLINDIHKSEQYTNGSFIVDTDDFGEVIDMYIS
Sequence of Topoisomerase IV (P0C1S7 whole entry): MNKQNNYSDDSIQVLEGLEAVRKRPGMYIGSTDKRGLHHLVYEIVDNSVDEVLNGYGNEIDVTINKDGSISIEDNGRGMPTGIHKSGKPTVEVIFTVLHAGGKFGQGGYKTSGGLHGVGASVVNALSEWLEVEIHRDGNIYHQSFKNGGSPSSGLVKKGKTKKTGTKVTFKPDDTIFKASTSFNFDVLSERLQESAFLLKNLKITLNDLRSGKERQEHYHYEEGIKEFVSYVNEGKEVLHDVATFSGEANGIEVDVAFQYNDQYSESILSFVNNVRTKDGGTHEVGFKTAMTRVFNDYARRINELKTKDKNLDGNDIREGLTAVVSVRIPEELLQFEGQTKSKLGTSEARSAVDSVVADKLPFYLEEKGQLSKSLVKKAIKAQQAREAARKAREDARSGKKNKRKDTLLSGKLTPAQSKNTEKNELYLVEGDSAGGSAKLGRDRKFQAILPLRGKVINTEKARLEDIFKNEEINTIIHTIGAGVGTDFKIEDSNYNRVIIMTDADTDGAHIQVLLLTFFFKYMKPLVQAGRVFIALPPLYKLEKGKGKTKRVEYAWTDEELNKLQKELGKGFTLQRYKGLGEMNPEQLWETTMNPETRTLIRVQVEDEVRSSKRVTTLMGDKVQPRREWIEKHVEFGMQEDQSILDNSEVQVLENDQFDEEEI

DNA gyrase = DNA gyrase (Staphylococcus aureus, UniProt P0A0K8+P20831); experiment: Inhibition of Staphylococcus aureus DNA gyrase incubated for 30 mins in presence of relaxed plasmid DNA by supercoiling based gel electrophoresis analysis; format: protein-complex assay
Sequence of DNA gyrase (P0A0K8 whole entry): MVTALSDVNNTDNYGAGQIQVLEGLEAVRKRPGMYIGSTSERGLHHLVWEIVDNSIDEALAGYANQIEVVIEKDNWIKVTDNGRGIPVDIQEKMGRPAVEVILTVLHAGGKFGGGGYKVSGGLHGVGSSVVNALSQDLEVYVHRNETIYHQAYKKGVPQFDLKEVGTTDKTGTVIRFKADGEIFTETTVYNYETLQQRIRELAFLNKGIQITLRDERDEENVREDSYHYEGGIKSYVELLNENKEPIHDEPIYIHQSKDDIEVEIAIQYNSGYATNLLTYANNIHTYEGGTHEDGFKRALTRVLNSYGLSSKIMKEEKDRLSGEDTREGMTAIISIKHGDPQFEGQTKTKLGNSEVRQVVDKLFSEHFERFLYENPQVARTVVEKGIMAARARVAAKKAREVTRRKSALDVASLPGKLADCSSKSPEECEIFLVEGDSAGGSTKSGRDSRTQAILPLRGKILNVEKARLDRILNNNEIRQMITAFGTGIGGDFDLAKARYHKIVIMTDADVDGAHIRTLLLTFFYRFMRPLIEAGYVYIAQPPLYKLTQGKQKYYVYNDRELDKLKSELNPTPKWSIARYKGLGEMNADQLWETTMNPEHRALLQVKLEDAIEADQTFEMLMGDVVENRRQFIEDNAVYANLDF
Sequence of DNA gyrase (P20831 whole entry): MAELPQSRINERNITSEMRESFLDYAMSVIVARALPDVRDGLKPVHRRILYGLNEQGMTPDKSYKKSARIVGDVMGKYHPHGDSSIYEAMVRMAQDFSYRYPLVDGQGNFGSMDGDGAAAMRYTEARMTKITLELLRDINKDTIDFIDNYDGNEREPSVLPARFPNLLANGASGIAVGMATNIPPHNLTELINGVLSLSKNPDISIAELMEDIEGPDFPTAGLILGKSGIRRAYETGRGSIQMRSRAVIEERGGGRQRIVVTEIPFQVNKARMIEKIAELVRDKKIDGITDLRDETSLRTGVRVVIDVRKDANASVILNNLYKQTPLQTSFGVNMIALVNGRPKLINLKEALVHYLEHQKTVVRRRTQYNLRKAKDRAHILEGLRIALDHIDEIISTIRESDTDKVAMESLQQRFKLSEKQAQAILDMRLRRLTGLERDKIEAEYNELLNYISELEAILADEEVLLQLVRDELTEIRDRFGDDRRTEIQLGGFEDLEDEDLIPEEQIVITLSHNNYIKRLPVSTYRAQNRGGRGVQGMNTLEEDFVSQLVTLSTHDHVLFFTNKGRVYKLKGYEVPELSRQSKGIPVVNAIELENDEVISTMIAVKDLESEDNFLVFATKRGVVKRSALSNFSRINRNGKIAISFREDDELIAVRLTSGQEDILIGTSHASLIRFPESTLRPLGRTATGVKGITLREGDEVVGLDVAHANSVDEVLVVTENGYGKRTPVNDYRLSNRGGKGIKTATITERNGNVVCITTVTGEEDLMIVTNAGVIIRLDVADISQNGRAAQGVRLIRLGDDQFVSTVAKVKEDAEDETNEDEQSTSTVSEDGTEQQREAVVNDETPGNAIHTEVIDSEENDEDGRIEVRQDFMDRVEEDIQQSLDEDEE

Dihydrofolate reductase = Dihydrofolate reductase (Staphylococcus aureus, UniProt P0A017); experiment: Inhibition of Staphylococcus aureus DHFR preincubated for 5 mins followed by dihydrofolic acid addition and measured for 10 mins by absorbance based assay
Sequence of Dihydrofolate reductase (P0A017 whole entry): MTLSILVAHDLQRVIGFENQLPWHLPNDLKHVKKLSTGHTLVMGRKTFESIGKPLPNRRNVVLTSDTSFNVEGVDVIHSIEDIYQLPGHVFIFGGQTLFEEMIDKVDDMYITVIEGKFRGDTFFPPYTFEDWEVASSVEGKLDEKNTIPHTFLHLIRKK

Row | Compound | MIC (Klebsiella pneumoniae) [µg/mL] | MIC (Streptococcus pneumoniae) [µg/mL] | MIC (Aspergillus flavus) [µg/mL] | MIC (Saccharomyces cerevisiae) [µg/mL] | MIC [1] [µg/mL] | MIC (Escherichia coli) [µg/mL] | MIC (Bacillus subtilis) [µg/mL] | MIC (Candida albicans) [µg/mL] | MIC (Clostridioides difficile) [µg/mL] | MIC (Fusarium oxysporum) [µg/mL] | MIC (Aspergillus niger) [µg/mL] | MIC (Staphylococcus aureus) [µg/mL] | MIC (Pseudomonas aeruginosa) [µg/mL] | MIC (Salmonella typhimurium) [µg/mL] | IC50 (Topoisomerase IV) [nM] | IC50 (DNA gyrase) [nM] | IC50 (Dihydrofolate reductase) [nM]
1 | CC(=O)OC[C@H]1O[C@@H](NC(=S)Nc2nc(-c3ccc(Br)cc3)cs2)[C@H](OC(C)=O)[C@@H](OC(C)=O)[C@@H]1OC(C)=O | 6.25 (≈ 9.7 µM) | 50 (≈ 77.6 µM) | 3.12 (≈ 4.85 µM) | 25 (≈ 38.8 µM) | 25 (≈ 38.8 µM) | 1.56 (≈ 2.42 µM) | 3.12 (≈ 4.85 µM) | 50 (≈ 77.6 µM) | 6.25 (≈ 9.7 µM) | 0.78 (≈ 1.21 µM) | 50 (≈ 77.6 µM) | 12.5 (≈ 19.4 µM) | 100 (≈ 155 µM) | 0.78 (≈ 1.21 µM) | – | – | –
2 | COc1ccc(-c2csc(NC(=S)N[C@@H]3O[C@H](COC(C)=O)[C@@H](OC(C)=O)[C@H](OC(C)=O)[C@H]3OC(C)=O)n2)cc1 | 1.56 (≈ 2.62 µM) | 3.12 (≈ 5.25 µM) | 6.25 (≈ 10.5 µM) | 12.5 (≈ 21 µM) | 100 (≈ 168 µM) | 3.12 (≈ 5.25 µM) | 400 (≈ 672 µM) | 0.78 (≈ 1.31 µM) | 3.12 (≈ 5.25 µM) | 12.5 (≈ 21 µM) | 6.25 (≈ 10.5 µM) | 1.56 (≈ 2.62 µM) | 12.5 (≈ 21 µM) | 6.25 (≈ 10.5 µM) | 79200 | 1370 | 170
3 | COc1ccc(-c2csc(NC(=S)N[C@@H]3O[C@H](COC(C)=O)[C@@H](OC(C)=O)[C@H](OC(C)=O)[C@H]3OC(C)=O)n2)cc1[N+](=O)[O-] | 0.78 (≈ 1.22 µM) | 6.25 (≈ 9.76 µM) | 1.56 (≈ 2.44 µM) | 200 (≈ 312 µM) | 50 (≈ 78 µM) | 200 (≈ 312 µM) | 50 (≈ 78 µM) | 12.5 (≈ 19.5 µM) | 200 (≈ 312 µM) | 25 (≈ 39 µM) | 100 (≈ 156 µM) | 0.78 (≈ 1.22 µM) | 0.78 (≈ 1.22 µM) | 50 (≈ 78 µM) | 67300 | 1250 | 130
4 | CC(=O)OC[C@H]1O[C@@H](NC(=S)Nc2nc(-c3ccc(Cl)cc3)cs2)[C@H](OC(C)=O)[C@@H](OC(C)=O)[C@@H]1OC(C)=O | 12.5 (≈ 20.8 µM) | 400 (≈ 667 µM) | 25 (≈ 41.7 µM) | 3.12 (≈ 5.21 µM) | 3.12 (≈ 5.21 µM) | 50 (≈ 83.3 µM) | 12.5 (≈ 20.8 µM) | 25 (≈ 41.7 µM) | 12.5 (≈ 20.8 µM) | 3.12 (≈ 5.21 µM) | 25 (≈ 41.7 µM) | 3.12 (≈ 5.21 µM) | 200 (≈ 333 µM) | 12.5 (≈ 20.8 µM) | 68700 | 2820 | 230
5 | CC(=O)OC[C@H]1O[C@@H](NC(=S)Nc2nc(-c3ccccc3)cs2)[C@H](OC(C)=O)[C@@H](OC(C)=O)[C@@H]1OC(C)=O | 25 (≈ 44.2 µM) | 25 (≈ 44.2 µM) | 50 (≈ 88.4 µM) | 1.56 (≈ 2.76 µM) | 0.78 (≈ 1.38 µM) | 100 (≈ 177 µM) | 25 (≈ 44.2 µM) | 3.12 (≈ 5.52 µM) | 50 (≈ 88.4 µM) | 6.25 (≈ 11 µM) | 0.78 (≈ 1.38 µM) | 200 (≈ 354 µM) | 6.25 (≈ 11 µM) | 400 (≈ 707 µM) | – | – | –
6 | OC(Cn1cncn1)(Cn1cncn1)c1ccc(F)cc1F [FLUCONAZOLE] | – | – | 0.78 (≈ 2.55 µM) | 0.78 (≈ 2.55 µM) | – | – | – | 0.78 (≈ 2.55 µM) | – | 0.78 (≈ 2.55 µM) | 1.56 (≈ 5.09 µM) | – | – | – | – | – | –
7 | CCc1ccc(-c2csc(NC(=S)N[C@@H]3O[C@H](COC(C)=O)[C@@H](OC(C)=O)[C@H](OC(C)=O)[C@H]3OC(C)=O)n2)cc1 | 50 (≈ 84.2 µM) | 100 (≈ 168 µM) | 200 (≈ 337 µM) | 400 (≈ 674 µM) | 6.25 (≈ 10.5 µM) | 12.5 (≈ 21.1 µM) | 0.78 (≈ 1.31 µM) | 6.25 (≈ 10.5 µM) | 400 (≈ 674 µM) | 400 (≈ 674 µM) | 200 (≈ 337 µM) | 400 (≈ 674 µM) | 25 (≈ 42.1 µM) | 100 (≈ 168 µM) | – | – | –
8 | CC(=O)OC[C@H]1O[C@@H](NC(=S)Nc2nc(-c3cccc([N+](=O)[O-])c3)cs2)[C@H](OC(C)=O)[C@@H](OC(C)=O)[C@@H]1OC(C)=O | 3.12 (≈ 5.12 µM) | 0.78 (≈ 1.28 µM) | 0.78 (≈ 1.28 µM) | 6.25 (≈ 10.2 µM) | 12.5 (≈ 20.5 µM) | 0.78 (≈ 1.28 µM) | 6.25 (≈ 10.2 µM) | 100 (≈ 164 µM) | 0.78 (≈ 1.28 µM) | 50 (≈ 81.9 µM) | 3.12 (≈ 5.12 µM) | 6.25 (≈ 10.2 µM) | 3.12 (≈ 5.12 µM) | 3.12 (≈ 5.12 µM) | – | – | –
9 | CC(=O)OC[C@H]1O[C@@H](NC(=S)Nc2nc(-c3ccc(C)cc3)cs2)[C@H](OC(C)=O)[C@@H](OC(C)=O)[C@@H]1OC(C)=O | 200 (≈ 345 µM) | 12.5 (≈ 21.6 µM) | 12.5 (≈ 21.6 µM) | 0.78 (≈ 1.35 µM) | 400 (≈ 690 µM) | 6.25 (≈ 10.8 µM) | 100 (≈ 173 µM) | 400 (≈ 690 µM) | 25 (≈ 43.1 µM) | 200 (≈ 345 µM) | 12.5 (≈ 21.6 µM) | 25 (≈ 43.1 µM) | 50 (≈ 86.3 µM) | 25 (≈ 43.1 µM) | – | – | –
10 | Clc1ccc(COC(Cn2ccnc2)c2ccc(Cl)cc2Cl)c(Cl)c1 (configuration not stated) [MICONAZOLE] | – | – | 1.56 (≈ 3.75 µM) | 3.12 (≈ 7.51 µM) | – | – | – | 3.12 (≈ 7.51 µM) | – | 3.12 (≈ 7.51 µM) | 1.56 (≈ 3.75 µM) | – | – | – | – | – | –
11 | CN[C@H](CC(C)C)C(=O)N[C@H]1C(=O)N[C@@H](CC(N)=O)C(=O)N[C@H]2C(=O)N[C@H]3C(=O)N[C@H](C(=O)N[C@H](C(=O)O)c4cc(O)cc(O)c4-c4cc3ccc4O)[C@H](O)c3ccc(c(Cl)c3)Oc3cc2cc(c3O[C@@H]2O[C@H](CO)[C@@H](O)[C@H](O)[C@H]2O[C@H]2C[C@](C)(N)[C@H](O)[C@H](C)O2)Oc2ccc(cc2Cl)[C@H]1O [VANCOMYCIN] | – | 1.56 (≈ 1.08 µM) | – | – | 0.78 (≈ 0.538 µM) | – | 1.56 (≈ 1.08 µM) | – | 1.56 (≈ 1.08 µM) | – | – | 1.56 (≈ 1.08 µM) | – | – | – | – | –
12 | O=C(O)c1cn(C2CC2)c2cc(N3CCNCC3)c(F)cc2c1=O [CIPROFLOXACIN] | 1.56 (≈ 4.71 µM) | – | – | – | 3.12 (≈ 9.43 µM) | – | 3.12 (≈ 9.43 µM) | – | – | – | – | 3.12 (≈ 9.43 µM) | 1.56 (≈ 4.71 µM) | 1.56 (≈ 4.71 µM) | – | – | –
